Columns and labels:
Type in all cases: functional, cell-based
[1] = system: A549; test: Antiproliferative activity against human A549 cells assessed as reduction in cell viability incubated for 48 hrs by MTT assay; conditions: A549, 48 h
Outline: (§1)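 Cells grown in medium with 10% FBS and 1% antibiotic-antimycotic at 37 °C, passaged at 80–90% confluence with 0.25% trypsin/1 mM EDTA. Seeded at 1000–4000 cells/well and grown overnight. Medium was then replaced and compounds added at various concentrations for 48 h. MTT (0.5 mg/mL) was added for 4 h at 37 °C, formazan dissolved in DMSO and absorbance read at 570 nm. IC50 is the 50% inhibitory concentration.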

[2] = system: PC-3; test: Antiproliferative activity against human PC-3 cells assessed as reduction in cell viability incubated for 48 hrs by MTT assay; conditions: PC-3, 48 h; outline: as §1
[3] = system: DU-145; test: Antiproliferative activity against human DU-145 cells assessed as reduction in cell viability incubated for 48 hrs by MTT assay; conditions: DU-145, 48 h; outline: as §1

Compound: COc1ccc(-c2nnc(-c3cn4cccc(C)c4n3)o2)cc1
- IC50 [1]: 12.8 µM
- IC50 [2]: 11.8 µM
- IC50 [3]: 10.8 µM

Compound: Cc1cc(Br)c2nc(-c3nnc(-c4ccc(Br)cc4)o3)cn2c1
- IC50 [1]: 23.4 µM
- IC50 [2]: 24.5 µM
- IC50 [3]: 22.3 µM

Compound: Clc1ccc(-c2nnc(-c3cn4ccccc4n3)o2)cc1
- IC50 [1]: 32.4 µM
- IC50 [2]: 33.7 µM
- IC50 [3]: 32.8 µM

Compound: Cc1cc(Br)c2nc(-c3nnc(-c4ccccc4)o3)cn2c1
- IC50 [1]: 14.5 µM
- IC50 [2]: 17.8 µM
- IC50 [3]: 18.9 µM

Compound: Cc1cccn2cc(-c3nnc(-c4ccc(Br)cc4)o3)nc12
- IC50 [1]: 34.7 µM
- IC50 [2]: 37.8 µM
- IC50 [3]: 38.9 µM

Compound: Brc1ccc(-c2nnc(-c3cn4ccccc4n3)o2)cc1
- IC50 [1]: > 50 µM
- IC50 [2]: > 50 µM
- IC50 [3]: > 50 µM

Compound: Cc1cc(Br)c2nc(-c3nnc(-c4ccc(N(C)C)cc4)o3)cn2c1
- IC50 [1]: 10.8 µM
- IC50 [2]: 11.2 µM
- IC50 [3]: 12.8 µM

Compound: Cc1cccn2cc(-c3nnc(-c4ccc(N(C)C)cc4)o3)nc12
- IC50 [1]: 12.3 µM
- IC50 [2]: 11.6 µM
- IC50 [3]: 10.8 µM
